According to ChEMBL document CHEMBL1146535, “New manzamine alkaloids with activity against infectious and tropical parasitic diseases from an Indonesian sponge” (J Nat Prod, 2003):
Converted amounts (≈) assume the structure as drawn. The source made the active and inactive calls. The calls are words filed in the database; no cut-off is given here.

Tests used:
[1] = tested on: Mycobacterium tuberculosis; test: Antimycobacterial activity against Mycobacterium tuberculosis H37Rv; assay type: functional
Vero = test: Cytotoxicity against african green monkey Vero cells; assay type: cell-based; conditions: chlorocebus sabaeus
[2] = Cytotoxicity against mouse MS1 cells; assay type: cell-based; conditions: MS-1
[3] = Cytotoxicity against human H116 cells; assay type: functional, cell-based
HT-29 = test: Cytotoxicity against human HT-29 cells; assay type: functional, cell-based
Plasmodium falciparum [4] = test: Antimalarial activity against chloroquine-resistant Plasmodium falciparum W2; assay type: functional, organism-based
Leishmania donovani = test: Antileishmanial activity against Leishmania donovani promastigotes expressing luciferase; assay type: functional, organism-based
Outline: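 Transgenic L. donovani promastigote line stably expressing luciferase used as the test organism. Pentamidine and amphotericin B run alongside as reference antileishmanials.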

[5] = Cytotoxicity against human […] cells; assay type: functional, cell-based
Plasmodium falciparum [6] = test: Antimalarial activity against Plasmodium falciparum D6; assay type: functional, organism-based
[7] = tested on: Human immunodeficiency virus 1; test: Antiviral activity against HIV1 in human PBM cells; assay type: functional, organism-based; conditions: Human immunodeficiency virus 1, PBMC

O=C1CCCN2[C@@H](CC1)C[C@]13CN4CCCC/C=C\CC[C@](O)(C=C(c5nccc6c5[nH]c5ccccc56)C1CC4)[C@H]23 (stereo not given in full) [MANZAMINE E]
MIC [1]: 3.76 mg/L (≈ 6.66 µM) | Activity (Vero): Non-toxic

Oc1ccc2[nH]c3c(C4=C[C@@]5(O)CC/C=C\CCCCN6CC[C@@H]4[C@@]4(C6)C[C@@]67CC[C@@H](CCCN6[C@H]45)O7)nccc3c2c1 [MANZAMINE X]
IC50 [2]: 5.1 mg/L (≈ 8.78 µM) | IC50 [3]: 5.1 mg/L (≈ 8.78 µM) | IC50 (HT-29): 0.5 mg/L (≈ 0.861 µM) | IC50 (Plasmodium falciparum [4]): 2 mg/L (≈ 3.44 µM) | IC50 (Leishmania donovani): 5.7 mg/L (≈ 9.81 µM) | IC90 (Leishmania donovani): 11 mg/L (≈ 18.9 µM) | IC50 [5]: 5.1 mg/L (≈ 8.78 µM) | IC50 (Plasmodium falciparum [6]): 0.95 mg/L (≈ 1.64 µM) | Activity (Vero): Non-toxic

O=C1CCCN2[C@@H]3[C@@]45CN6CCCC/C=C\CC[C@]3(C=C(c3nccc7c3[nH]c3ccccc37)[C@@H]4CC6)O[C@@]2(CC1)C5
Activity (Plasmodium falciparum [4]): inactive | MIC [1]: 128 mg/L (≈ 227 µM) | Activity (Leishmania donovani): inactive | Activity (Plasmodium falciparum [6]): inactive | Activity (Vero): Non-toxic

c1ccc2c(c1)[nH]c1cnccc12 [NORHARMANE]
Activity (Plasmodium falciparum [4]): inactive | Activity (Leishmania donovani): inactive | Activity (Plasmodium falciparum [6]): inactive | Activity (Vero): Non-toxic

O[C@]12C=C(c3nccc4c3[nH]c3ccccc34)C3CCN(CCCC/C=C\CC1)C[C@@]31C[C@]34CC[C@H](CCCN3[C@H]12)O4 (stereo not given in full) [6-Deoxymanzamine X]
IC50 [2]: 1 mg/L (≈ 1.77 µM) | IC50 [3]: 0.5 mg/L (≈ 0.885 µM) | IC50 (HT-29): 0.5 mg/L (≈ 0.885 µM) | IC50 (Plasmodium falciparum [4]): 1.4 mg/L (≈ 2.48 µM) | MIC [1]: 1.77 mg/L (≈ 3.13 µM) | IC50 (Leishmania donovani): 3.2 mg/L (≈ 5.67 µM) | IC90 (Leishmania donovani): 7.5 mg/L (≈ 13.3 µM) | IC50 [5]: 1 mg/L (≈ 1.77 µM) | IC50 (Plasmodium falciparum [6]): 1.3 mg/L (≈ 2.3 µM) | EC50 [7]: 1.6 µM | Activity (Vero): 4760 ng/mL

O=C1[C@@H]2CCCCCCN2[C@@H]2[C@]13CN1CCCC/C=C\CC[C@]2(O)C=C(c2nccc4c2[nH]c2ccc(O)cc24)[C@@H]3CC1
Activity (Plasmodium falciparum [4]): inactive | Activity (Leishmania donovani): inactive | Activity (Plasmodium falciparum [6]): inactive | Activity (Vero): Non-toxic

O[C@]12C=C(c3nccc4c3[nH]c3ccccc34)[C@@H]3CCN(CCCC/C=C\CC1)C[C@@]31C[C@@H]3/C=C\CCCCN3[C@H]12 [MANZAMINE A]
MIC [1]: 1.53 mg/L (≈ 2.79 µM) | EC50 [7]: 0.59 µM | Activity (Vero): 1200 ng/mL

O[C@@H]1CCCN2[C@@H](CC1)C[C@]13CN4CCCC/C=C\CC[C@](O)(C=C(c5nccc6c5[nH]c5ccccc56)[C@@H]1CC4)[C@H]23 [32,33-DIHYDRO-31-HYDROXYMANZAMINE A]
Activity (Plasmodium falciparum [4]): inactive | Activity (Leishmania donovani): inactive | Activity (Plasmodium falciparum [6]): inactive | Activity (Vero): Non-toxic

O=C1NCCc2c1[nH]c1ccccc21
Activity (Plasmodium falciparum [4]): inactive | Activity (Leishmania donovani): inactive | Activity (Plasmodium falciparum [6]): inactive | Activity (Vero): Non-toxic

OC1=C[C@@]2(O)CC/C=C\CCCCN3CC[C@@H]1[C@]1(C[C@@H]4/C=C\CCCCN4[C@H]12)C3 [IRCINOL A]
IC50 (Leishmania donovani): 0.9 mg/L (≈ 2.26 µM) | IC90 (Leishmania donovani): 1.7 mg/L (≈ 4.27 µM)

Oc1cccc2c1[nH]c1c(C3=C[C@@]4(O)CC/C=C\CCCCN5CC[C@@H]3[C@]3(CC6/C=C\CCCCN6[C@H]34)C5)nccc12 (stereo not given in full)
MIC [1]: 0.91 mg/L (≈ 1.61 µM) | EC50 [7]: 4.2 µM | Activity (Vero): 1100 ng/mL

O=C(c1c[nH]cn1)c1nccc2c1[nH]c1ccccc12 [DES-N-METHYLXESTOMANZAMINE A]
Activity (Plasmodium falciparum [4]): inactive | IC50 (Leishmania donovani): 35 mg/L (≈ 133 µM) | IC90 (Leishmania donovani): > 50 mg/L | Activity (Plasmodium falciparum [6]): inactive | Activity (Vero): Non-toxic

O=C1CCCN2[C@@H](CC1)C[C@]13CN4CCCC/C=C\CC[C@](O)(C=C(c5nccc6c5[nH]c5c(O)cccc56)C1CC4)[C@H]23 (stereo not given in full) [MANZAMINE F]
MIC [1]: 2.56 mg/L (≈ 4.41 µM) | Activity (Vero): Non-toxic

C1=C(c2nccc3c2[nH]c2ccccc23)[C@@H]2CCN3CCCC/C=C\CC[C@]14O[C@@]15/C=C\CCCCN1[C@@H]4[C@]2(C3)C5 [12,34-OXAMANZAMINE A]
Activity (Plasmodium falciparum [4]): inactive | Activity (Vero): Non-toxic
